Reference: ChEMBL document CHEMBL4513216, “Probing the Open Global Health Chemical Diversity Library for Multistage-Active Starting Points for Next-Generation Antimalarials” (ACS Infect Dis, 2020)

experiment: Toxicity liver stage against HepG2, at 10uM; type: cell-based; set-up: test concentration 10 uM, cell line HepG2-A16-CD81EGFP; details: human, HepG2-A16-CD81EGFP cells; read-out: INHIBITION
Summary of the method: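 Uninfected HepG2-A16-CD81EGFP cells, 3 × 10^3 per well, 1536-well, plated on prespotted compound at 10 μM final, parasite-free screening media added to match infected plates; puromycin 10 μM positive, DMSO 0.5% negative; run in parallel with 48 h PbLuc assay at 37 °C, 5% CO2; viability by CellTiter-Glo luminescence, normalized to controls.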

SMILES	cytotoxicity at 10 µM
CO[C@@H]1CN(c2ccccc2)S(=O)(=O)[C@@]12CCN(Cc1cncs1)C2	5.63%
CO[C@H]1CN(c2ccccc2)S(=O)(=O)[C@@]12CCN(Cc1ccccc1)C2	-4.86%
O=S(=O)(Nc1cnc(N2CCOCC2)nc1)c1ccc(Cl)cc1	-5.82%
O=C(NCC1CCCCC1)c1nnn(-c2ccc(Br)cc2)n1	-0.895%
COC1(CNS(=O)(=O)c2ccccc2Br)CCSC1 (stereo unspecified)	-8.26%
Cn1cnnc1S(=O)(=O)C1CCN(C(=O)c2cccs2)CC1	6.03%
CN(C)C(=O)N1Cc2nnn(C)c2C(COCC2CC2)C1 (stereo unspecified)	-10.7%
N#CCCN1CCN(S(=O)(=O)c2ccc(Cl)s2)CC1	14.7%
CN(C)CCN(C)S(=O)(=O)Cc1ccc(Br)cc1	0.936%
CC(C(=O)N1CCN(C(=O)c2ccc(F)cc2F)CC1)n1ccnc1 (stereo unspecified)	1.63%
Cc1ccc(C(=O)N2CCN(C(=O)C(C)n3ccnc3)CC2)cc1F (stereo unspecified)	3.72%
Cc1noc(CCCNS(=O)(=O)N2CCCC2c2ccco2)n1 (stereo unspecified)	-7.88%
Cn1cccc1-c1nnc(C2(c3ccc4c(c3)OCO4)CCOCC2)o1	20.3%
CCCN1CCC(N2CCN(c3cc(C)nc(COC)n3)CC2)CC1	-0.332%
CC(=O)c1ccc(Cl)c(Cl)c1OCC(=O)NCC(F)(F)F	-1.2%
CS(=O)(=O)NC1CCN(CCOCc2ccccc2)CC1	2.84%
Cc1cc(CNC(=O)c2cc(COc3cncc(Cl)c3)on2)n[nH]1	16.1%
Cc1nccn1CCCN1CCCC(c2nccn2CC2CCC2)C1 (stereo unspecified)	-13.7%
CS(=O)(=O)c1cnc(CC2CC2)nc1C1CCCNC1 (stereo unspecified)	-33.5%
Cc1c(Cl)cc(C(=O)NCCc2ncnn2C)cc1Cl	6.07%
CCN(Cc1cnc(NCc2ccccc2)nc1)C1CCS(=O)(=O)C1 (stereo unspecified)	-15.3%
CN(Cc1ncc[nH]1)c1nc(-c2ccccn2)nc2c1CCNCC2	-0.796%
Cc1[nH]c(-c2ccccc2)nc1C(=O)N1CCC2(CCCO2)CC1	2.8%

SMILES	cytotoxicity at 10 µM
Cc1cc(-c2nn(C)c(Cl)c2CN2CCOCC(O)C2)no1 (stereo unspecified)	-14.8%
Cn1cc(CN2CC[C@@H]3[C@@H](CCC(=O)N3CCC3=CCCCC3)C2)cn1	-8.68%
CCc1cc(C(F)(F)F)c2c(C)nn(CC(=O)O)c2n1	0.77%
CCc1ncc2c(n1)CN(Cc1nnc(Cc3ccccc3)o1)CC2	-3.04%
O=C(NCc1nn(-c2ccccc2)c2c1CCC2)NC1CCC(O)CC1 (stereo unspecified)	-7.75%
Cn1cc(C2CCCN2Cc2csc(C3CCCC3)n2)cn1 (stereo unspecified)	8.3%
Clc1ccccc1-c1nnc(CNCCn2cccn2)o1	1.4%
Cc1cc(CN(C)C(=O)c2ccc(OC(C)C)nc2)no1	-15.3%
COc1ccc(C(=O)N2CCC(Nc3ccc(C)nn3)CC2)cc1	-8.51%
COCc1nc(C(=O)N2CCCC2c2cccs2)cs1 (stereo unspecified)	-5.16%
CCc1nnc2n1CCN(C(=O)c1cc(Br)c[nH]1)C2	-7.93%
CCc1nc(C2CCCN(C(=O)c3cn(C)nc3C)C2)no1 (stereo unspecified)	-14.5%
Cn1ccc(CN2CCC(NC(=O)Cc3ccccc3)CC2)cc1=O	-9.75%
O=C1CCC(C(=O)NCc2nn(-c3ccccc3)c3c2CCC3)CN1 (stereo unspecified)	-10.1%
O=C(NCc1nn(-c2ccccc2)c2c1CCC2)N1CCSCC1	-4.89%
Cc1cc(CN2CCC(c3ccnn3CCO)CC2)no1	-11.2%
O=C(NCCN1CCOCC1)c1n[nH]c(=O)c2ccccc12	0.376%
CC(O)CN1CCN(C(=O)c2ccc(Cn3cccn3)cc2)CC1 (stereo unspecified)	-1.45%
O=C(O)c1ccc(S(=O)(=O)Nc2ccc(Cl)c(F)c2)c(F)c1	-14.3%
CCN1CCC(NC(=O)CN2CCc3c(ncn3C)C2)CC1	1.85%
CCN(Cc1ccc2c(c1)OCCO2)C(=O)NCc1cc[nH]n1	1.54%
CCc1nc(CN2CCCN(C(=O)CCSC)CC2)cs1	-5.41%
Cc1nn(C)c(Cl)c1CNCc1cccnc1N1CCOCC1	-4.17%
